Test results reported in ChEMBL document CHEMBL1126705, “16 beta-([18F]fluoro)estrogens: systematic investigation of a new series of fluorine-18-labeled estrogens as potential imaging agents for estrogen-receptor-positive breast tumors” (J Med Chem, 1993).

Experiments:
[1] = tested on: Rattus norvegicus; test: Tested in vivo for the biodistribution in rat uterus/muscle after 3 hours following an intravenous dose of 100 microCi of drug in 10%ethanol saline; type: ADME, organism-based, Muscle tissue
In short: (§1)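 Female Sprague-Dawley rats, 25 days old (~40–53 g), ether-anesthetized, given the 18F-labeled estrogen iv via femoral vein in 10% ethanol saline. […] Others were sacrificed by decapitation at 1 or 3 h. Blood and organs were excised, weighed and gamma counted as % injected dose/g, mean ± SD, typically n = 5 (4–6).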

[2] = tested on: Rattus norvegicus; test: Tested in vivo for the biodistribution in rat uterus/muscle at 1 hour after intravenous dose of 100 microCi of drug in 10%ethanol saline; type: ADME, organism-based, Muscle tissue; in short: as §1
[3] = tested on: Rattus norvegicus; test: Tested in vivo for the biodistribution in rat uterus/muscle at 1 hour after intravenous dose of 100 microCi of the drug and 15 ug of estradiol; type: ADME, organism-based, Muscle tissue; in short: as §1
[4] = tested on: Rattus norvegicus; test: Tested in vivo for the biodistribution in blood of female rat after 3 hours following an intravenous dose of 100 microCi of drug in 10%ethanol saline; type: ADME, organism-based
In short: (§2)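 Ether-anesthetized 25-day-old female Sprague-Dawley rats (~40–53 g) got the [18F] tracer in 10% ethanol saline via femoral vein. Rats were decapitated at 1 or 3 h, and blood and organs were weighed and gamma-counted. Values are % injected dose/g as mean ± SD, n = 5 per time point.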

[5] = tested on: Rattus norvegicus; test: Tested in vivo for the biodistribution in blood of female rat at 1 hour after intravenous dose of 100 microCi of drug in 10%ethanol saline; type: ADME, organism-based; in short: as §2
[6] = tested on: Rattus norvegicus; test: Tested in vivo for the biodistribution in blood of female rat at 1 hour after intravenous dose of 100 microCi of the drug and 15 u g of estradiol; type: ADME, organism-based
[7] = tested on: Rattus norvegicus; test: Tested in vivo for the biodistribution in rat bone at 1 hour after intravenous dose of 100 microCi of drug in 10%ethanol saline; type: ADME, organism-based, Bone element; in short: as §2
[8] = tested on: Rattus norvegicus; test: Tested in vivo for the biodistribution in rat bone at 1 hour after intravenous dose of 100 microCi of the drug and 15 ug of estradiol; type: ADME, organism-based, Bone element
[9] = tested on: Rattus norvegicus; test: Tested in vivo for the biodistribution in rat fat after 3 hours following an intravenous dose of 100 microCi of drug in 10%ethanol saline; type: ADME, organism-based, Adipose tissue; in short: as §2
[10] = tested on: Rattus norvegicus; test: Tested in vivo for the biodistribution in rat fat at 1 hour after intravenous dose of 100 microCi of drug in 10%ethanol saline; type: ADME, organism-based, Adipose tissue; in short: as §2
[11] = tested on: Rattus norvegicus; test: Tested in vivo for the biodistribution in rat ovaries at 1 hour after intravenous dose of 100 microCi of drug in 10%ethanol saline; type: ADME, organism-based, Female gonad
In short: (§3)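 Immature (25-day-old) female Sprague-Dawley rats, ether-anesthetized, given the fluorine-18-labeled estrogen by femoral vein injection in 10% ethanol saline. […] Other groups were killed by decapitation at 1 or 3 h. Blood and organs were weighed and gamma-counted. Data are % injected dose/g, mean ± SD, typically n = 5 per group.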

[12] = tested on: Rattus norvegicus; test: Tested in vivo for the biodistribution in rat ovaries at 1 hour after intravenous dose of 100 microCi of the drug and 15 ug of estradiol; type: ADME, organism-based, Female gonad; in short: as §3
[13] = tested on: Rattus norvegicus; test: Tested in vivo for the biodistribution in rat muscle at 1 hour after intravenous dose of 100 microCi of drug in 10%ethanol saline; type: ADME, organism-based, Muscle tissue; in short: as §3
[14] = tested on: Rattus norvegicus; test: Tested in vivo for the biodistribution in rat muscle at 1 hour after intravenous dose of 100 microCi of the drug and 15 ug of estradiol; type: ADME, organism-based, Muscle tissue; in short: as §3
[15] = tested on: Rattus norvegicus; test: Tested in vivo for the biodistribution in rat ovaries after 3 hours following an intravenous dose of 100 microCi of drug in 10%ethanol saline; type: ADME, organism-based, Female gonad; in short: as §3
[16] = tested on: Rattus norvegicus; test: Tested in vivo for the biodistribution in rat fat at 1 hour after intravenous dose of 100 microCi of the drug and 15 ug of estradiol; type: ADME, organism-based, Adipose tissue
[17] = tested on: Rattus norvegicus; test: Tested in vivo for the biodistribution in rat uterus after 3 hours following an intravenous dose of 100 microCi of drug in 10%ethanol saline; type: ADME, organism-based; in short: as §3
[18] = tested on: Rattus norvegicus; test: Tested in vivo for the biodistribution in rat uterus at 1 hour after intravenous dose of 100 microCi of drug in 10%ethanol saline; type: ADME, organism-based; in short: as §3
[19] = tested on: Rattus norvegicus; test: Tested in vivo for the biodistribution in rat uterus at 1 hour after intravenous dose of 100 microCi of the drug and 15 micro g of estradiol; type: ADME, organism-based; in short: as §3
[20] = tested on: Rattus norvegicus; test: Tested in vivo for the biodistribution in rat uterus/blood after 3 hours following an intravenous dose of 100 microCi of drug in 10%ethanol saline; type: ADME, organism-based; in short: as §1
[21] = tested on: Rattus norvegicus; test: Tested in vivo for the biodistribution in rat uterus/blood at 1 hour after intravenous dose of 100 microCi of drug in 10%ethanol saline; type: ADME, organism-based; in short: as §1
[22] = tested on: Rattus norvegicus; test: Tested in vivo for the biodistribution in rat uterus/blood at 1 hour after intravenous dose of 100 microCi of the drug and 15 ug of estradiol; type: ADME, organism-based; in short: as §1
[23] = tested on: Rattus norvegicus; test: Tested in vivo for the biodistribution in rat bone after 3 hours following an intravenous dose of 100 microCi of drug in 10%ethanol saline; type: ADME, organism-based, Bone element; in short: as §2
[24] = tested on: Rattus norvegicus; test: Tested in vivo for the biodistribution in rat kidney after 3 hours following an intravenous dose of 100 microCi of drug in 10%ethanol saline; type: ADME, organism-based; in short: as §2
[25] = tested on: Rattus norvegicus; test: Tested in vivo for the biodistribution in rat kidney at 1 hour after intravenous dose of 100 microCi of the drug and 15 u g of estradiol; type: ADME, organism-based
[26] = tested on: Rattus norvegicus; test: Tested in vivo for the biodistribution in rat liver after 3 hours following an intravenous dose of 100 microCi of drug in 10%ethanol saline; type: ADME, organism-based; in short: as §3
[27] = tested on: Rattus norvegicus; test: Tested in vivo for the biodistribution in rat liver at 1 hour after intravenous dose of 100 microCi of drug in 10%ethanol saline; type: ADME, organism-based; in short: as §3
[28] = tested on: Rattus norvegicus; test: Tested in vivo for the biodistribution in rat liver at 1 hour after intravenous dose of 100 microCi of the drug and 15 u g of estradiol; type: ADME, organism-based; in short: as §3
[29] = tested on: Rattus norvegicus; test: Tested in vivo for the biodistribution in rat muscle after 3 hours following an intravenous dose of 100 microCi of drug in 10%ethanol saline; type: ADME, organism-based, Muscle tissue; in short: as §3
[30] = Partition coefficient (logP); type: physicochemical; conditions: octanol/water
In short: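 Octanol/water log P estimated from log k'w measured by reversed-phase HPLC (Minick method) on a C8 silica column.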

[31] = target: T1, Alpha-fetoprotein (Rattus norvegicus) (UniProt P02773); test: Relative binding affinity for Alphafetoprotein
T1 sequence (whole entry): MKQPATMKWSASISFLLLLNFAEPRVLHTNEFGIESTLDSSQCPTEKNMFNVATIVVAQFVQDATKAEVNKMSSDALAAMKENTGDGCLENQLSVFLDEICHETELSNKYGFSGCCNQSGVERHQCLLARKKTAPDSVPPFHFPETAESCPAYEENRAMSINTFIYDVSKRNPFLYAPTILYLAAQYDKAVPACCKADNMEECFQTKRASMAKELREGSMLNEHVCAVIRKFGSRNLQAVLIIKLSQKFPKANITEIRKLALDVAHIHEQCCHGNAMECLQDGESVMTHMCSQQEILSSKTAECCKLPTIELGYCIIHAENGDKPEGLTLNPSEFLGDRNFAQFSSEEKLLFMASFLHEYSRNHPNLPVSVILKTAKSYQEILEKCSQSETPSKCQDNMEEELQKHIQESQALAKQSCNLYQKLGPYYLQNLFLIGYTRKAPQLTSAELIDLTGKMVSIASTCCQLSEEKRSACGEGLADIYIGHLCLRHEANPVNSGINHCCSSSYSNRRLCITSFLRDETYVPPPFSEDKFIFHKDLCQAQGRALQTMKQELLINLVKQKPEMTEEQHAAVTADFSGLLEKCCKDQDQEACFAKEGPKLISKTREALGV

[32] = target: T2, Sex hormone-binding globulin (Homo sapiens) (UniProt P04278); test: Relative binding affinity against sex steroid binding protein (SBP)
T2 sequence (whole entry): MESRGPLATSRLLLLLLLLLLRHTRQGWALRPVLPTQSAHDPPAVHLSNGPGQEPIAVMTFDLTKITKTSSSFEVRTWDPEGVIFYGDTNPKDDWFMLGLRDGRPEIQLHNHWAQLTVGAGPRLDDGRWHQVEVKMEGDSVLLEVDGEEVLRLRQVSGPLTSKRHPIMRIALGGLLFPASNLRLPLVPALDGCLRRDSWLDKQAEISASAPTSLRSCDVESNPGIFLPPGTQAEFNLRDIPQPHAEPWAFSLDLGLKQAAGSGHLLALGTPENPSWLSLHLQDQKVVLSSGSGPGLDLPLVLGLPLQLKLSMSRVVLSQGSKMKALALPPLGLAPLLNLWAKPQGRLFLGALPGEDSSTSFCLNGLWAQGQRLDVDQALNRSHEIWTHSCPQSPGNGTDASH

[33] = tested on: Rattus norvegicus; test: Tested in vivo for the biodistribution in rat kidney at 1 hour after intravenous dose of 100 microCi of drug in 10%ethanol saline; type: ADME, organism-based; in short: as §2
[34] = target: T3, Estrogen receptor (Rattus norvegicus) (UniProt P06211+Q62986)
[35] = target: T3, Estrogen receptor (Rattus norvegicus); remark: listed apart in the source

Q: Which Injected [1] does the source give for `C#C[C@]1(O)[C@@H](F)C[C@H]2[C@@H]3CCc4cc(O)ccc4[C@H]3CC[C@@]21C` here?
A: 32.37%

Q: And the Injected [2]?
A: 24.42%

Q: What about the Injected [3] of the same compound?
A: 2.424%

Q: And the Injected [4]?
A: 0.358%

Q: And the Injected [5]?
A: 0.449%

Q: What about the Injected [6] of the same compound?
A: 0.576%

Q: And the Injected [7]?
A: 0.608%

Q: And the Injected [8]?
A: 0.635%

Q: What about the Injected [9] of the same compound?
A: 0.122%

Q: What about the Injected [10] of the same compound?
A: 0.337%

Q: And the Injected [11]?
A: 2.159%

Q: And the Injected [12]?
A: 0.863%

Q: What about the Injected [13] of the same compound?
A: 0.307%

Q: What about the Injected [14] of the same compound?
A: 0.22%

Q: What about the Injected [15] of the same compound?
A: 1.274%

Q: What about the Injected [16] of the same compound?
A: 0.206%

Q: And the Injected [17]?
A: 4.31%

Q: And the Injected [18]?
A: 7.466%

Q: And the Injected [19]?
A: 0.533%

Q: And the Injected [20]?
A: 12.21%

Q: What about the Injected [21] of the same compound?
A: 16.87%

Q: What about the Injected [22] of the same compound?
A: 0.92%

Q: And the Injected [23]?
A: 0.557%

Q: And the Injected [24]?
A: 0.376%

Q: What about the Injected [25] of the same compound?
A: 0.752%

Q: And the Injected [26]?
A: 2.204%

Q: And the Injected [27]?
A: 2.249%

Q: And the Injected [28]?
A: 2.412%

Q: And the Injected [29]?
A: 0.133%

Q: What about the logP [30] of the same compound?
A: 3.3

Q: And the relative binding affinity (RBA) [31]?
A: 22

Q: What about the relative binding affinity (RBA) [32] of the same compound?
A: 0.589

Q: What about the Injected [33] of the same compound?
A: 0.906%

Q: And the NSB [34]?
A: 1.04

Q: And the BSI [35]?
A: 27
